According to article PMC8649585 (Neoplasia (New York, N.Y.), 2021):
Like-named read-outs stand apart in the source and are kept apart here.

Experiments:
HUH7 cells [1] = assay: Cell cycle analysis; type: cell-based, human; settings: 18 h
Procedure, shortened: (§1)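 Cells seeded at 1 × 10^5 on 60 mm plates and exposed to test compound for 18 h. They were then fixed in 70% ethanol and resuspended in PBS containing 50 μg/mL propidium iodide. DNA content was measured by flow cytometry to give the cell cycle phase distribution.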

AN3-CA cells = assay: Cell proliferation assay; type: cell-based; settings: 72 h
FGFR1 WT = FGFR1 WT (Homo sapiens, UniProt P11362); assay: Radiometric biochemical kinase assay; settings: ATP 10 µM
FGFR1 WT, sequence (P11362 22-822): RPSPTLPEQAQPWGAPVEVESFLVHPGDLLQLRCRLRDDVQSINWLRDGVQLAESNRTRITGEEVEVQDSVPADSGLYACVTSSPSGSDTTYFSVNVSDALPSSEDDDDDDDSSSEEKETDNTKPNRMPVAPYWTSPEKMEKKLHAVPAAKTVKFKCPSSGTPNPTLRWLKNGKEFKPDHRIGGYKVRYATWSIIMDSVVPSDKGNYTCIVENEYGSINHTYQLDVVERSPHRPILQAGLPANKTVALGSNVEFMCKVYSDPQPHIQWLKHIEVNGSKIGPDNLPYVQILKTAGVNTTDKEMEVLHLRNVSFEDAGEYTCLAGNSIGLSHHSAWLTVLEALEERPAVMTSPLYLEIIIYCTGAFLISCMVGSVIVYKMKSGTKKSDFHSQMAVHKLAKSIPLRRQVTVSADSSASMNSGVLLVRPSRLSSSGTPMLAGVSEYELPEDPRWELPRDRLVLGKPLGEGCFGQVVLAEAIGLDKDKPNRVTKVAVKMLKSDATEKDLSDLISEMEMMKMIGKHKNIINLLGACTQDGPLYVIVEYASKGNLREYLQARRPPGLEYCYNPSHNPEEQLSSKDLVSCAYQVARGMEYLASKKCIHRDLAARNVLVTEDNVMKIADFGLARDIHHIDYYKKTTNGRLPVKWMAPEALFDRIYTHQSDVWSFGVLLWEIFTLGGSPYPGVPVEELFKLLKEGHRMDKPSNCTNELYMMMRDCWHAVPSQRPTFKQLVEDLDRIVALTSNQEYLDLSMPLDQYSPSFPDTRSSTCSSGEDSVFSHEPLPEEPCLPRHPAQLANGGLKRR

FGFR4 WT = FGFR4 WT (Homo sapiens, UniProt P22455); assay: Radiometric biochemical kinase assay
FGFR4 WT, sequence (P22455 22-802): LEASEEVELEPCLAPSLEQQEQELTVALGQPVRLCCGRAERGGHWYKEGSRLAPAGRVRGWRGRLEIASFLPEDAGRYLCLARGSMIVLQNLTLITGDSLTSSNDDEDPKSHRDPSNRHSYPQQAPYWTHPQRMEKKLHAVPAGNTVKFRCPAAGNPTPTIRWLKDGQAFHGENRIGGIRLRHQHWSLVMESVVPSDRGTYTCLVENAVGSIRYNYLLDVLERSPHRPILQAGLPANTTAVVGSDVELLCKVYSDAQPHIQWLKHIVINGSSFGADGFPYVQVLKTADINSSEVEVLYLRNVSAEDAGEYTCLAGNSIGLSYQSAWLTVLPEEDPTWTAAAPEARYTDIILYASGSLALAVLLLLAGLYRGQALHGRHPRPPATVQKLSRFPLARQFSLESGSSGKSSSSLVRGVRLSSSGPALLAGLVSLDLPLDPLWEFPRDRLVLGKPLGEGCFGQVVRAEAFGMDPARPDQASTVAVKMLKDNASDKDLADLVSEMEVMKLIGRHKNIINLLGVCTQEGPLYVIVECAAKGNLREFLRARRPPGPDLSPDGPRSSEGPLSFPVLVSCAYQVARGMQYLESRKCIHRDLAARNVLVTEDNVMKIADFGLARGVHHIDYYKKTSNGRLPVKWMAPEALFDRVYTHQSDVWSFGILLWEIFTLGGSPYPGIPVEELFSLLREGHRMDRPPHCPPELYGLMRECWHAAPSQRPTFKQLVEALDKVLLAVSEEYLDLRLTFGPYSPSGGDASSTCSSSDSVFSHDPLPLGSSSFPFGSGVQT

HEP3B cells [2] = assay: Apoptosis assay; type: cell-based, human; settings: 24 h
Procedure, shortened: (§2)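 Cells (1 × 10^5) were treated with test compound for 24 h, then harvested and stained with Alexa Fluor 488 annexin V and propidium iodide per kit instructions, and analysed by flow cytometry. Culture: HEP3B and SK-HEP1 in DMEM, HUH7 in RPMI1640, each with 10% FBS and antibiotic-antimycotic, at 37 °C under 5% CO2.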

FGFR2 N549H = FGFR2 N549H (Homo sapiens, UniProt P21802, N549H); assay: Radiometric biochemical kinase assay; settings: ATP 10 µM
FGFR2 N549H, sequence (P21802 22-821 N549H): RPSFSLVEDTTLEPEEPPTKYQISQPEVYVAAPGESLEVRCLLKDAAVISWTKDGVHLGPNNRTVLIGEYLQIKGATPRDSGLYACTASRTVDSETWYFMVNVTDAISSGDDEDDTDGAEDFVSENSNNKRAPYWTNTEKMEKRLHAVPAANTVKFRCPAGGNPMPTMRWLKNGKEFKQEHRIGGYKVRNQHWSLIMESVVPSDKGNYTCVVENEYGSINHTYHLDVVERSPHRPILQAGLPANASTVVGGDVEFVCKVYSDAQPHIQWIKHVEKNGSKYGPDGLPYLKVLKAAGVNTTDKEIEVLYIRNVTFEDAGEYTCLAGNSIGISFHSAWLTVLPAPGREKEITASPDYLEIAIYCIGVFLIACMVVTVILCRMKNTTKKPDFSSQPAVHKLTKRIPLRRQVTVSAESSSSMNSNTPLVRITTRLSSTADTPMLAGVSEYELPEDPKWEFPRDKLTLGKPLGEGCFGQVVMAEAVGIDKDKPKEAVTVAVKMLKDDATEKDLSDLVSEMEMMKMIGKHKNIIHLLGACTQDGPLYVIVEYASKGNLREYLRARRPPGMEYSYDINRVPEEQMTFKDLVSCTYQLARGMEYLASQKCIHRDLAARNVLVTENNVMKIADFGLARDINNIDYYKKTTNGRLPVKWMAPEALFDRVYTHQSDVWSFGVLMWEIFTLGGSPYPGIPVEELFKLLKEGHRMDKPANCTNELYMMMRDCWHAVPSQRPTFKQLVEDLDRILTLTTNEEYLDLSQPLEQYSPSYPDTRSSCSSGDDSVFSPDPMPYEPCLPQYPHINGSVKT

HUH7 cells [3] = assay: Scratch wound healing migration assay; type: cell-based, human; settings: GNF-7 0.01 or 0.05 μM, SIJ1263 0.002 or 0.005 μM, PD173074 0.1 μM, 36 h
[4] = system: phosphorylation of FGFR and downstream molecules (PLCγ, FRS2α, AKT, ERK1/2) in HUH7 cells; assay: Western blot of FGFR signaling; type: cell-based, human; settings: dose-dependent
Procedure, shortened: (§3)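 After SDS-PAGE, proteins were transferred to nitrocellulose and blocked in 5% milk in TBS-T. Rabbit antibodies (FGFR4, pFGFR, pERK, pFRS2α, pPLCγ, β-actin) were applied overnight at 4 °C, then secondary for 1 h. Detection was by ECL with densitometry.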

HEPG2 cells = assay: Cell proliferation assay; type: cell-based, human; settings: FGFR4 overexpression, HCC
Procedure, shortened: (§4)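 Seeding was 5 × 10^3 cells per well in 96-well plates: HEP3B in DMEM, HUH7 and HEPG2 in RPMI1640, all with 10% FBS at 37 °C under 5% CO2. Cells received 10 doses of test compound in 3-fold serial dilution for 72 h. Viability was read by CellTiter-Glo luminescence.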

SK-HEP1 cells [5] = assay: Soft agar anchorage-independent growth assay; type: cell-based; settings: 5 µM, 3 weeks
Procedure, shortened: (§5)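 The base layer was 0.5% agar in DMEM in 6-well plates. Cells were suspended in 2× DMEM with 0.7% agar (0.35% agar per legend) at 5 × 10^3 cells per well and overlaid with medium containing test compound. Plates were incubated for 3 weeks at 37 °C under 5% CO2. Colonies were stained with iodonitrotetrazolium chloride in PBS and imaged.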

HEP3B cells [6] = assay: Soft agar anchorage-independent growth assay; type: cell-based, human; settings: GNF-7 0.1 or 0.5 µM, SIJ1263 0.01 or 0.05 µM, 3 weeks
Procedure, shortened: as §5

HUH7 cells [7] = assay: Soft agar anchorage-independent growth assay; type: cell-based, human; settings: GNF-7 0.1 or 0.5 µM, SIJ1263 0.01 or 0.05 µM, 3 weeks
Procedure, shortened: as §5

HEP3B cells [8] = assay: Scratch wound healing migration assay; type: cell-based, human; settings: GNF-7 0.01 or 0.05 μM, SIJ1263 0.002 or 0.005 μM, PD173074 0.1 μM
J82 cells = assay: Cell proliferation assay; type: cell-based
HUH7 cells [9] = assay: Apoptosis assay; type: cell-based, human; settings: 24 h
Procedure, shortened: as §2

HEP3B cells [10] = assay: Cell proliferation assay; type: cell-based, human; settings: 72 h
Procedure, shortened: as §4

FGFR1 V561M = FGFR1 V561M (Homo sapiens, UniProt P11362, V561M); assay: Radiometric biochemical kinase assay; settings: ATP 10 µM
FGFR1 V561M, sequence (P11362 22-822 V561M): as the sequence (P11362 22-822) above, with V540M counted along it

KMS-11 cells = assay: Cell proliferation assay; type: cell-based
FGFR2 WT = FGFR2 WT (Homo sapiens, UniProt P21802); assay: Radiometric biochemical kinase assay; settings: ATP 10 µM
FGFR2 WT, sequence (P21802 22-821): as the sequence (P21802 22-821 N549H) above, with H528N counted along it

SK-HEP1 cells [11] = assay: Apoptosis assay; type: cell-based; settings: 24 h
Procedure, shortened: as §2

SK-HEP1 cells [12] = assay: Cell cycle analysis; type: cell-based; settings: 18 h
HEP3B cells [13] = assay: Invasion assay; type: cell-based, human; settings: low concentrations
Procedure, shortened: (§6)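 Cells (HUH7 in RPMI1640, HEP3B in DMEM) were serum-starved for 12 h. They were then seeded at 5.0 × 10^4 cells per chamber into 8 μm ECMatrix-coated transwell chambers (QCM collagen invasion kit). Test compound was added and chambers were incubated at 37 °C under 5% CO2. Invaded cells were stained with 0.005% crystal violet in PBS.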

[14] = system: phosphorylation of FGFR and downstream molecules (PLCγ, FRS2α, AKT, ERK1/2) in HEP3B cells; assay: Western blot of FGFR signaling; type: cell-based, human; settings: dose-dependent
Procedure, shortened: as §3

MDA-MB-453 cells = assay: Cell proliferation assay; type: cell-based
Procedure, shortened: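 MDA-MB-453 cells (DMEM, 10% FBS, 37 °C, 5% CO2) were plated at 5 × 10^3 per well in 96-well plates. Test compound was added at 10 doses in 3-fold serial dilution for 72 h. Viability was read by CellTiter-Glo luminescence, and GI50 was derived from the dose-response curves.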

HEP3B cells [15] = assay: Cell cycle analysis; type: cell-based, human; settings: 18 h
Procedure, shortened: as §1

HUH7 cells [16] = assay: Cell proliferation assay; type: cell-based, human
Procedure, shortened: as §4

HUH7 cells [17] = assay: Invasion assay; type: cell-based, human; settings: low concentrations
Procedure, shortened: as §6

Cc1ccc(Nc2ncc3c(n2)N(C)C(=O)N(c2cc(NC(=O)c4cccc(C(F)(F)F)c4)ccc2C)C3)cn1 [GNF-7]
cell cycle distribution (HUH7 cells [1]): induce G0/G1 phase cell cycle arrest with decrease in the S phase | GI50 (AN3-CA cells; FGFR2 N549K/K310R, endometrium): 17 nM | IC50 (FGFR1 WT): 11 nM | IC50 (FGFR4 WT; FGFR4 WT, radiometric, ATP 10 µM): 4 nM | IC50 (FGFR4 WT; read-out: IC50 against FGFR4, wtFGFR4): 4.17 nM | apoptosis induction (HEP3B cells [2]): inducing apoptosis | IC50 (FGFR2 N549H): 7 nM | wound healing (migration) (HUH7 cells [3]): substantially reduced | phosphorylation of FGFR and downstream signaling molecules [4]: inhibiting significantly phosphorylation | GI50 (HEPG2 cells; 72 h): 366 ± 70 nM | block of colony formation (SK-HEP1 cells [5]): 11% | suppression of colony-formation (HEP3B cells [6]): almost completely | suppression of colony-formation (HUH7 cells [7]): almost completely | wound healing (migration) (HEP3B cells [8]): substantially reduced | GI50 (J82 cells; J82, FGFR3 K652E, urinary bladder, 72 h): 50 ± 10 nM | apoptosis induction (HUH7 cells [9]): inducing apoptosis | GI50 (HEP3B cells [10]; HEP3B, FGFR4 overexpression, HCC): 373 ± 150 nM | IC50 (FGFR1 V561M): 7540 nM | GI50 (KMS-11 cells; KMS-11, FGFR3 Y373C, myeloma, 72 h): 15 nM | IC50 (FGFR2 WT): 20 nM | apoptosis induction (SK-HEP1 cells [11]): little effects | induction of G0/G1 phase cell cycle arrest (SK-HEP1 cells [12]): little effects | effect on invasion (HEP3B cells [13]): remarkably attenuate invasion | phosphorylation of FGFR and downstream signaling molecules [14]: inhibiting significantly phosphorylation | GI50 (MDA-MB-453 cells; MDA-MB-453, FGFR4 overexpression, breast cancer, 72 h): 443 ± 70 nM | cell cycle distribution (HEP3B cells [15]): induce G0/G1 phase cell cycle arrest with decrease in the S phase | GI50 (HUH7 cells [16]; HUH7, FGFR4 overexpression, HCC, 72 h): 60 ± 10 nM | effect on invasion (HUH7 cells [17]): remarkably attenuate invasion

C=CC(=O)Nc1cccc(C)c1Nc1ncc2cc(-c3c(Cl)c(OC)cc(OC)c3Cl)ccc2n1 [BLU9931]
GI50 (AN3-CA cells; Homo sapiens): 9200 ± 450 nM | GI50 (J82 cells; Homo sapiens, J82, 72 h): 5870 ± 580 nM | GI50 (HEP3B cells [10]; Homo sapiens, Hep3B): 4220 ± 1030 nM | GI50 (KMS-11 cells; Homo sapiens, KMS-11, 72 h): 541 ± 10 nM | GI50 (MDA-MB-453 cells; Homo sapiens, MDA-MB-453, 72 h): 2150 ± 380 nM | GI50 (HUH7 cells [16]; Homo sapiens, Huh-7, 72 h): 715 ± 100 nM

CCN(CC)CCCCNc1ncc2cc(-c3cc(OC)cc(OC)c3)c(NC(=O)NC(C)(C)C)nc2n1 [PD173074]
GI50 (AN3-CA cells; Homo sapiens): 973 ± 2550 nM | IC50 (FGFR4 WT): 97 nM | wound healing (migration) (HUH7 cells [3]): moderately reduced the wound healing | GI50 (HEPG2 cells; 72 h): 13400 ± 3600 nM | GI50 (HEPG2 cells; Homo sapiens, HepG2, 72 h): > 10000 nM | wound healing (migration) (HEP3B cells [8]): moderately reduced the wound healing | GI50 (J82 cells; Homo sapiens, J82, 72 h): 975 ± 450 nM | GI50 (HEP3B cells [10]; Homo sapiens, Hep3B): 2500 ± 490 nM | GI50 (KMS-11 cells; Homo sapiens, KMS-11, 72 h): 64 ± 20 nM | effect on invasion (HEP3B cells [13]): little effect on invasion capability | GI50 (MDA-MB-453 cells; Homo sapiens, MDA-MB-453, 72 h): > 10000 nM | GI50 (HUH7 cells [16]; Homo sapiens, Huh-7, 72 h): 598 ± 240 nM | effect on invasion (HUH7 cells [17]): little effect on invasion capability

CCN1CCN(c2ccc(Nc3cc(N(C)C(=O)Nc4c(Cl)c(OC)cc(OC)c4Cl)ncn3)cc2)CC1 [BGJ398, 3-(2,6-dichloro-3,5-dimethoxy-phenyl)-1-{6-[4-(4-ethyl-piperazin-1-yl)-phenylamino]-pyrimidin-4-yl}-1-methyl-urea]
GI50 (AN3-CA cells; Homo sapiens): 57 ± 10 nM | GI50 (HEPG2 cells; Homo sapiens, HepG2, 72 h): 5370 ± 1100 nM | GI50 (J82 cells; Homo sapiens, J82, 72 h): 2840 ± 1570 nM | GI50 (HEP3B cells [10]; Homo sapiens, Hep3B): 1370 ± 140 nM | GI50 (KMS-11 cells; Homo sapiens, KMS-11, 72 h): 143 ± 100 nM | GI50 (MDA-MB-453 cells; Homo sapiens, MDA-MB-453, 72 h): 2640 ± 280 nM | GI50 (HUH7 cells [16]; Homo sapiens, Huh-7, 72 h): 157 ± 120 nM

CNC(=O)c1cc(Oc2ccc(NC(=O)Nc3ccc(Cl)c(C(F)(F)F)c3)cc2)ccn1 [sorafenib]
GI50 (HEPG2 cells; Homo sapiens, HepG2, 72 h): 8560 ± 1450 nM | GI50 (HEP3B cells [10]; Homo sapiens, Hep3B): 5420 ± 1120 nM | GI50 (HUH7 cells [16]; Homo sapiens, Huh-7, 72 h): 9590 ± 2060 nM
